This note sets out measurements from the RNAGym collection of RNA variant scans (doi:10.1126/science.aae0568).

B1: tRNA (parent)
chain: GUUCCGUUGGCGUAAUGGUAACGCGUCUCCCUCCUAAGGAGAAGACUGCGGGUUCGAGUCCCGUACGGAACG

Variants at the floor of the assay were thinned out. A value given as a limit tells only on which side of the number the result lay.

The data set covers variants of B1. The data set can be described thus: yeast fitness relative to wild type (ratio to wild type); higher = fitter; tRNA-Arg(CCU), competitive growth, 37 C, YPD. A digest of the protocol: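 The tRNA-Arg(CCU) gene variants were made by chemical synthesis with a 3% per-site mutation rate at 69 sites and inserted at the native genomic locus of Saccharomyces cerevisiae. After pooling, the strains were competed in YPD at 37°C for 24 hours in six parallel replicates. Gene amplicons from the start population and each end population were read by 100-nucleotide paired-end sequencing, and Darwinian fitness relative to wild type was taken from genotype frequency changes. Genotypes needed ≥ 100 starting reads, and estimates < 0.5 were set to 0.5.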
On to GUUCCGUUGGCGUAAUGGUGACGAGUCUCCCUCCUAAGGAGAAGACUGCGGGUUCGAGUCCCGUACGGAUCG [A20G C24A A70U], for which the yeast fitness turned out to be 0.546.

With GUUCCGUUGGCGUAAUGGUGACGCGUAUCCCUCCUAAGGGGAAGCCUGCGGGUUCGAGUCCCGUACGGAACG [A20G C27A A40G A45C], the yeast fitness was ≤ 0.5.

As for GUUCCGUUGGCGUAAUGGUGACGAGUCUCCCUCCUAAGGAGAAGACUGUGGGUUCGAGUCCCGUAUGGACCG [A20G C24A C49U C66U A70C], the yeast fitness was ≤ 0.5.

Consider GUUCCGUUGGCGUAAUGGUGACGUGUCUCCCUCCUAAGGAGAAGACUGCGGGUUCGAGUCCCGUACGGAACG [A20G C24U], for which the yeast fitness is 0.9.

Take GUUCCGUUGGCGUAAUGGUGACGUAUCUCCCUCCAAAGGAGAAGACUGCGGGUUCGAGUUCCGUACGGAGCG [A20G C24U G25A U35A C60U A70G]: the yeast fitness was determined as 0.655.

In the case of GUUCCGUUGGCGUAAUGGUGACGCGUCUCCCUCCUAAGGUGAAGACUGCGGAUUAGAGUCCCGUACGGAACG [A20G A40U G52A C55A], the yeast fitness stood at 0.529.

On to GUUCCGUUGGCGUAAUGGUGACGGGUCUCCCUCCUAAGGAGAAGACUGCGGCUUCGAGUCCCGUACGGAACG [A20G C24G G52C], for which the yeast fitness was ≤ 0.5.

For GUUCCGUUGGCGUAAUGGUCACGCGUCUCCCUCCUAAGGAGAAGACUGCGGGUUCGAGUCCCGUACUGAACG [A20C G67U], the yeast fitness amounted to 0.754.

On to GUUCCGUUGGCGUAAUGGUGACGCGUCUACCUCCUAAGGAGAAGACUGUGGGUUCGAGUCCCAUACGGAACG [A20G C29A C49U G63A], for which the yeast fitness was ≤ 0.5.

For the variant GUUCCGUUGGCGUAAUGGUGACGCGUCUGCCUCCUAAGGAGAAGACUGCAGGUUCGAGUCCCGUACGGAUCG [A20G C29G G50A A70U], the yeast fitness is ≤ 0.5.

In the case of GUUCCGUUGGCGUAAUGGUGACGCGUCUCUCUCCUAAGGAGAAGAAUGCGGGUUCGAGUCCCUUACGGAACG [A20G C30U C46A G63U], the yeast fitness is ≤ 0.5.

Turning to GUUCCGUUGGCGUAAUGGUGACGCGUCUCCCUCCUAAGGCGAAGACUGCGGGUUCGAGUCCCGUACGGAACG [A20G A40C], the yeast fitness is 0.803.

In the case of GUUCCGUUGGCGUAAUGGUGACGCGUCUCCCUCCUAAGGUGAAGACUGCGGGUUCGAGUCCCGUACGGAACG [A20G A40U], the yeast fitness worked out at 0.92.

On to GUUCCGUUGGCGUAAUGGUCACGCGUCUCCCACGUAAGGAGAAGACUGCGGGUUCGCGUCCCGUAUGGAACG [A20C U32A C34G A57C C66U], for which the yeast fitness was ≤ 0.5.

In the case of GUUCCGUUGGCGUAAUGGUGAGGCGUCUCUCUCCUAAGGAGAAGACUGCGGGUCCGAGUCCCGUACGGAACG [A20G C22G C30U U54C], the yeast fitness is ≤ 0.5.

Turning to GUUCCGUUGGCGUAAUGGUGACGCGUCUCCCUCCUAAGGGGAAGACUGCCGGUUCGAGUCCCGUACGGAACG [A20G A40G G50C], the yeast fitness is 0.574.

For GUUCCGUUGGCGUAAUGGUCACGCGUCUCCCUCCUAAGGAGAAGACUCCGGGUUCGAGUCCCGUACGGACCG [A20C G48C A70C], the yeast fitness came out at 0.649.

GUUCCGUUGGCGUAAUGGUCACGCGUCUCCCUCCUAAGCAAAAGACUGCGGGUUCGAGUCCCGUACGGAACG [A20C G39C G41A]: the yeast fitness worked out at 0.652.

For GUUCCGUUGGCGUAAUGGUCACGCGUCUCCCUCCUAAGGAGAAGACUGCGGGAUCGAGUCCCGUACGGAACG [A20C U53A], the yeast fitness is 0.767.

Consider GUUCCGUUGGCGUAAUGGUGACGCGUCUCCCUCCUAAGGAGCAGACUGCGGGUUCGAGUCCCGUACGGAGCG [A20G A42C A70G], for which the yeast fitness was 0.629.

On to GUUCCGUUGGCGUAAUGGUGAUGCGUCUCCCUCCUAAGGAGAAGACUGCGCGUUCGAGUCCCGUACGGAACG [A20G C22U G51C], for which the yeast fitness is ≤ 0.5.

Take GUUCCGUUGGCGUAAUGGUCACGCGUCUCCCUCCUAAGGAAAAGACUGCGGGUUCGAUUCCCGUACGGAACG [A20C G41A G58U]: the yeast fitness came to 0.706.

With GUUCCGUUGGCGUAAUGGUGACGCGUCUCCCUCCUAAGGCGUCGACUGCGGGUUCGAGUCCCGUACGGAACG [A20G A40C A42U A43C], the yeast fitness was ≤ 0.5.

For GUUCCGUUGGCGUAAUGGUCACGCGUCACCCUCCUAAGGAGAAGACUGCGGGUUCGAGUCCUGUACAGAACG [A20C U28A C62U G67A], the yeast fitness was ≤ 0.5.

In the case of GUUCCGUUGGCGUAAUGGUCACGCGUCUCCCACGUAUGGAGAAGACUGCGGGUUCGAGUCCCGUACGGAACG [A20C U32A C34G A37U], the yeast fitness is ≤ 0.5.

In the case of GUUCCGUUGGCGUAAUGGUCACGCGUCUCCCUCCCAAGGAGAAGACUGCGCGUUCGGGUGCCGUACGGAUCG [A20C U35C G51C A57G C60G A70U], the yeast fitness was ≤ 0.5.

As to GUUCCGUUGGCGUAAUGGUGAGGCGUCUCCCUCCUAAGGAGAAGACUGCGGGUACGAGUCCCGUACGGAACG [A20G C22G U54A], the yeast fitness was ≤ 0.5.

For GUUCCGUUGGCGUAAUGGUCACGCGUCUCCCUCCUAAGGAGAAGACUCCGGGUUCGGGUCCCAUACGGAACG [A20C G48C A57G G63A], the yeast fitness is ≤ 0.5.

GUUCCGUUGGCGUAAUGGUGACGUGUCUCCCUCCUAAGGAGAAGACUGCGGGUUCAAGUCCCGUAGGGAACG [A20G C24U G56A C66G]: the yeast fitness was ≤ 0.5.

On to GUUCCGUUGGCGUAAUGGUCACGCGUCUCCCUCCUAAGGAGAAGACUGCGGGUUCGAGCCCCGUACGGCACG [A20C U59C A69C], for which the yeast fitness worked out at 0.705.

Turning to GUUCCGUUGGCGUAAUGGUGGCGCGUCUGCCUCCUAAGGAGAAGACUGCGGGUUCGAGUCCCGUACGGAACG [A20G A21G C29G], the yeast fitness was determined as 0.543.

GUUCCGUUGGCGUAAUGGUGACGCGUCUCCCUCCUAAGGAGAAGACUGCGGGUUCGGGUCCUGUACGGGACG [A20G A57G C62U A69G]: the yeast fitness came to 0.772.

As to GUUCCGUUGGCGUAAUGGUGUCGCGUCUCCCUCCUAAGGAGCAGACUGCGGGUUCGAGUCCCGUACGGAACG [A20G A21U A42C], the yeast fitness turned out to be 0.547.

Regarding GUUCCGUUGGCGUAAUGGUGGCGUGUCUCCCUCCUAAGGAGAAGACUGCGGGUUCGAGCCCAGUACGGAACG [A20G A21G C24U U59C C62A], the yeast fitness is ≤ 0.5.

For the variant GUUCCGUUGGCGUAAUGGUCACGCGUCUCCCUCCUAAAGAGAAGACUGCGGGAUCGAGUCCCGUACGGAACG [A20C G38A U53A], the yeast fitness was ≤ 0.5.

As to GUUCCGUUGGCGUAAUGGUGACGCGUCUGCCUCCUAAGGAGAAGACUGUGGGUUCGAGUCCCGUACGAAACG [A20G C29G C49U G68A], the yeast fitness was ≤ 0.5.

Consider GUUCCGUUGGCGUAAUGGUGACGCGUCUCCCUCCUAAGGCGUCGACUACGGGUUCGAGUCCCGUACGGCACG [A20G A40C A42U A43C G48A A69C], for which the yeast fitness was ≤ 0.5.

Turning to GUUCCGUUGGCGUAAUGGUGACGCGUCUCCCUCCUAAGGAGAUGACUGCGGGUUCGAGUCCCGUACGGAACG [A20G A43U], the yeast fitness is 1.03.
